The record followed here is PMC7548052 (Molecular Diversity, 2020).

Broadly, the GI50 is the concentration that inhibits growth by half.

Counter-ions that a name gives are not always drawn.

Holding throughout (type): cell-based
For one test, the system named is K-562. Description: Anticancer screening, MTS cell proliferation assay, 72 h. The note with it: Homo sapiens, K562, 72 h. Put shortly: (§1)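 HL-60, K-562, Z-138 and DND-41 suspension cells were seeded at 2500–6000 cells/well directly into wells already containing test compound at seven concentrations (100 to 6.4 × 10−3 µM). After 72 h, MTS reagent was added and absorbance read at 490 nm. GI50 is the concentration giving 50% growth inhibition. Two independent experiments were run, each point at least in triplicate.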
A general note: Tetrazolium dyes change colour on reduction, which living cells bring about.

The subject of a further test is Z-138. The test is described as above. The note with it: Homo sapiens, Z-138, 72 h. In short, it runs like this:
as §1

In a further test the test system is LN-229. Description: Anticancer screening, MTS cell proliferation assay, 72 h. The conditions noted are these: Homo sapiens, LN-229, 72 h. In short, it runs like this:
(§2)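 Human solid-tumour lines were grown as monolayers in supplier-recommended media at 37 °C, 5% CO2. LN-229 was seeded at 375 and Capan-1 at 250 cells/well and incubated overnight. Cells were then exposed for 72 h to seven concentrations (100 to 6.4 × 10−3 µM). MTS reagent was added and absorbance read at 490 nm. Two independent experiments were run, each point at least in triplicate.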

For another test, the system named is H460. Description: Anticancer screening, MTT assay, 72 h. The note with it: Homo sapiens, NCI-H460, 72 h. In short, it runs like this:
(§3)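 Monolayer cultures were kept at 37 °C, 5% CO2 and plated on day 0 at 3 × 10^4 cells/mL (HCT 116, H460) or 5 × 10^4 cells/mL (MCF-7). Test agents were added in ten-fold dilutions (10−8 to 10−4 M) and incubated 72 h. Growth was read by MTT at 570 nm. GI50 is the concentration giving 50% inhibition. Two independent experiments were run, points at least in triplicate.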

The next test deals with DND-41. Description: Anticancer screening, MTS cell proliferation assay, 72 h. The note with it: Homo sapiens, DND41, 72 h. In short, it runs like this:
as §1

The test system of a further test is MCF-7. Nature of the test: Anticancer screening, MTT assay, 72 h. The conditions noted are these: Homo sapiens, MCF7, 72 h. In short, it runs like this:
as §3

A further test relates to HL-60. Description: Anticancer screening, MTS cell proliferation assay, 72 h. The conditions noted are these: Homo sapiens, HL-60, 72 h. In short, it runs like this:
as §1

The test system of a further test is Capan-1. Description: Anticancer screening, MTS cell proliferation assay, 72 h. The conditions noted are these: Homo sapiens, CAPAN-1, 72 h. In short, it runs like this: as §2
The next test deals with HCT 116. Description: Anticancer screening, MTT assay, 72 h. The note with it: Homo sapiens, HCT-116, 72 h. In short, it runs like this:
as §3

Turning to `C=C(CC(=O)OC)C(=O)NCCCCNc1ccnc2cc(Cl)ccc12` [Compound 12, Methyl 3-({4-[(7-chloroquinolin-4-yl)amino]butyl}carbamoyl)but-3-enoate], the GI50 in the test with K-562 was found to be 8.1 ± 0.4 µM; with Z-138, 1.9 ± 0.1 µM; with LN-229 it was 1100 ± 100 nM; in the test with H460 it was 2000 ± 900 nM; with DND-41, 3.1 ± 0.1 µM; in the test on MCF-7, 800 ± 300 nM. Besides, the figures for the GI50 in the test on HL-60, in the test with Capan-1 and with HCT 116 were 1.9 µM, 1300 ± 400 nM and 2000 ± 50 nM, respectively.
Regarding `C=C(CC(=O)OC)C(=O)NCCCCNc1cc(C(F)(F)F)nc2c(C(F)(F)F)cccc12` [Compound 13, Methyl 3-[(4-{[2,8-bis(trifluoromethyl)quinolin-4-yl]amino}butyl)carbamoyl]but-3-enoate], the GI50 in the test on K-562 is 46.9 ± 0.7 µM; with Z-138, 12.2 ± 0.1 µM; in the test with LN-229, 10800 ± 2500 nM; with H460, 3500 ± 1300 nM; in the test on DND-41, 36.7 ± 10 µM; in the test with MCF-7, 1400 ± 100 nM. Besides, the results for the GI50 in the test with HL-60, in the test on Capan-1 and in the test on HCT 116 were 10.3 ± 1.5 µM, 32200 ± 2700 nM and 2000 ± 800 nM, respectively.
For `CC(=CC(=O)NCCCCNc1cc(C(F)(F)F)nc2c(C(F)(F)F)cccc12)C(=O)NCCCCNc1cc(C(F)(F)F)nc2c(C(F)(F)F)cccc12` [Compound 15, N,N′-bis(4-{[2,8-bis(trifluoromethyl)quinolin-4-yl]amino}butyl)-2-methylbut-2-enediamide], the 50% growth inhibitory concentration (GI50) in the test with K-562 stood at 8.6 ± 0.3 µM; with Z-138, 6.9 ± 1.3 µM; in the test with LN-229, 2400 ± 800 nM; with H460, 3000 ± 1000 nM; with DND-41, 7.9 ± 4.4 µM; with MCF-7, 700 ± 200 nM. For the same compound, the GI50 with HL-60 came to 2.6 ± 0.2 µM; in the test with Capan-1, 2300 ± 300 nM; with HCT 116, 2400 ± 400 nM.
On to `OC(c1cc(C(F)(F)F)nc2c(C(F)(F)F)cccc12)C1CCCCN1` (stereo not drawn) [MQ, mefloquine hydrochloride, reference compound], for which the GI50 in the test with K-562 worked out at 9.4 ± 0.3 µM; in the test with Z-138, 12.6 ± 0.1 µM; with LN-229, 100 ± 100 nM; in the test with H460, 1500 ± 100 nM; in the test on DND-41 it was 3.2 ± 0.2 µM; in the test on MCF-7, 1300 ± 200 nM. For the same compound, the 50% growth inhibitory concentration (GI50) worked out at 5.9 ± 3.2 µM with HL-60, 2000 ± 100 nM with Capan-1 and 2000 ± 100 nM in the test on HCT 116.
In the case of `COc1cc(NC(C)CCCN)c2ncccc2c1` (stereo not drawn) [PQ, primaquine diphosphate, reference compound], the GI50 with K-562 is 43.3 ± 0.1 µM; with Z-138, 10.2 ± 0.5 µM; in the test with LN-229 it was 9900 ± 400 nM; in the test on H460, 17000 ± 3000 nM; with DND-41, 14 ± 1 µM; in the test with MCF-7, 7000 ± 1500 nM. The values for the GI50 with HL-60, in the test on Capan-1 and in the test on HCT 116 were 7 ± 0.5 µM, 9000 ± 3200 nM and 17000 ± 1000 nM, respectively.
